In ChEMBL document CHEMBL1137873, “Synthesis of benzimidazole based analogues of sphingosine-1-phosphate: discovery of potent, subtype-selective S1P4 receptor agonists” (Bioorg Med Chem Lett, 2004):

How the values were obtained:
[1] = target: T1, Sphingosine 1-phosphate receptor 4 (Homo sapiens, UniProt O95977); test: In vitro binding affinity towards human Sphingosine 1-phosphate receptor 4 expressed in HEK293T cells was determined using [gamma-35S]-GTP as radioligand; assay type: cell-based, HEK-293T
T1 sequence (O95977 whole entry): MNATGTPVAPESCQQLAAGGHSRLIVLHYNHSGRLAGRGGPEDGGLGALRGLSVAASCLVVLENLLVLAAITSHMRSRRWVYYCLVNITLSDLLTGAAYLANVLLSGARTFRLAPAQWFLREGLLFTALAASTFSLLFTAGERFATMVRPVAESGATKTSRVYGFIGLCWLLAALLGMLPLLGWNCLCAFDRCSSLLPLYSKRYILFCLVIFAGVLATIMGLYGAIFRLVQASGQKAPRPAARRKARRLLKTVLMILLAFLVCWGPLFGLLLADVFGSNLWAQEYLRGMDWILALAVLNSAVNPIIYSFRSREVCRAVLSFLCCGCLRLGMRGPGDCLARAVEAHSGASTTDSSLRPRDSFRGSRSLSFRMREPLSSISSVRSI
In short: (§1)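 Membranes (5 µg) from HEK293T cells expressing the relevant human S1P receptor plus G-protein, incubated in GTP-binding buffer (HEPES 50 mM, NaCl 100 mM, MgCl2 5 mM, pH 7.5) with 5 µg saponin, 10 µM GDP, 0.1 nM [γ-35S]GTP and test lipid. Incubation was 30 min at 30°C. Bound label was separated by GF/C filtration and scintillation counted. EC50 is the mean of three experiments.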

[2] = target: Sphingosine 1-phosphate receptor 2 (Homo sapiens, UniProt O95136); test: In vitro binding affinity towards human Sphingosine 1-phosphate receptor 2 expressed in HEK293T cells was determined using [gamma-35S]-GTP as radioligand; na denotes not active; assay type: cell-based; conditions: hek-293t; in short: as §1
Chain of Sphingosine 1-phosphate receptor 2 (O95136 whole entry): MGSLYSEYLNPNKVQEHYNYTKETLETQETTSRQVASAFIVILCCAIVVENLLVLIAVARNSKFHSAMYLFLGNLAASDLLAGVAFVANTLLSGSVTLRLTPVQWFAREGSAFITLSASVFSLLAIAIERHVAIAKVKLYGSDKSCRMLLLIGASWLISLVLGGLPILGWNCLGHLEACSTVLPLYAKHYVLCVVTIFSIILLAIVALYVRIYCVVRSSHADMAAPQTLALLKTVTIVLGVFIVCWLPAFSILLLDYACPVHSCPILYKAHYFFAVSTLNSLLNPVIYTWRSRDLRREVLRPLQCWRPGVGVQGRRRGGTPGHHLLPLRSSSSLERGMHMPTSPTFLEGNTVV

[3] = target: T2, Sphingosine 1-phosphate receptor 3 (Homo sapiens, UniProt Q99500); test: In vitro binding affinity towards human Sphingosine 1-phosphate receptor 3 expressed in HEK293T cells was determined using [gamma-35S]-GTP as radioligand; na denotes not active; assay type: cell-based; conditions: hek-293t; in short: as §1
T2 sequence (Q99500 whole entry): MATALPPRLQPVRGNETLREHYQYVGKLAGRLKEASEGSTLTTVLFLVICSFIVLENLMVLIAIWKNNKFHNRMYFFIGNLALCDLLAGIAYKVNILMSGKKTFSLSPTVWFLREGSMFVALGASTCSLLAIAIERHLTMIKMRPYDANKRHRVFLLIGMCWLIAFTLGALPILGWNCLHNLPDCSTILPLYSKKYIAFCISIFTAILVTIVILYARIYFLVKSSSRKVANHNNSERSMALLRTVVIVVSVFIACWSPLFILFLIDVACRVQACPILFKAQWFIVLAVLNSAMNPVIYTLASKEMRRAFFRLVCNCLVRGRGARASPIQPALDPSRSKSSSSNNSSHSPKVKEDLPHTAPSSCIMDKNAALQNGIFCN

[4] = target: T3, Sphingosine 1-phosphate receptor 1 (Homo sapiens, UniProt P21453); test: In vitro binding affinity towards human Sphingosine 1-phosphate receptor 1 expressed in HEK293T cells was determined using [gamma-35S]-GTP as radioligand; partial agonist; assay type: cell-based, HEK-293T; in short: as §1
T3 sequence (P21453 whole entry): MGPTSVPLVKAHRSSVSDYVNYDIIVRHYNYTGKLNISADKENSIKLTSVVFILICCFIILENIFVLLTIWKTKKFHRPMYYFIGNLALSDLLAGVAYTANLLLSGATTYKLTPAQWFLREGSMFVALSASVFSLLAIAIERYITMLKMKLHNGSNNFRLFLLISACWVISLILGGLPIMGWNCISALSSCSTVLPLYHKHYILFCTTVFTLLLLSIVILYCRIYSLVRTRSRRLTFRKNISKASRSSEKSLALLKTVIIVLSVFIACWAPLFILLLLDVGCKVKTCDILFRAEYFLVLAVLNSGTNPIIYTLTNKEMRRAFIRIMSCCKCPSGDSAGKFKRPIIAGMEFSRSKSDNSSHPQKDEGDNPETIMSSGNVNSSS

[5] = target: T4, Sphingosine 1-phosphate receptor 5 (Homo sapiens, UniProt Q9H228); test: In vitro binding affinity towards human Sphingosine 1-phosphate receptor 5 expressed in HEK293T cells was determined using [gamma-35S]-GTP as radioligand; partial agonist; assay type: cell-based, HEK-293T; in short: as §1
T4 sequence (Q9H228 whole entry): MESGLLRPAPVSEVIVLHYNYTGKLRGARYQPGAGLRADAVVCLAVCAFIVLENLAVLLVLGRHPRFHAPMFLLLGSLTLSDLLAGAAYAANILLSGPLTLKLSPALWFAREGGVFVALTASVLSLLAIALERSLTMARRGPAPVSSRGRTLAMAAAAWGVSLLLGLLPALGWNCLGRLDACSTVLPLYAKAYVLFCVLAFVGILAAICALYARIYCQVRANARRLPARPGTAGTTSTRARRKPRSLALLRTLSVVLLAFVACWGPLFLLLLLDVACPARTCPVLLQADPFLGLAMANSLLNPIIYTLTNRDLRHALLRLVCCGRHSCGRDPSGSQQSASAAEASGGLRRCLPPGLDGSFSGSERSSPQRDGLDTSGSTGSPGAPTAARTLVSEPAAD

[6] = target: T4, Sphingosine 1-phosphate receptor 5; test: In vitro binding affinity towards human Sphingosine 1-phosphate receptor 5 expressed in HEK293T cells was determined using [gamma-35S]-GTP as radioligand; na denotes not active; assay type: cell-based; conditions: hek-293t; in short: as §1
[7] = target: T3, Sphingosine 1-phosphate receptor 1; test: In vitro binding affinity towards human Sphingosine 1-phosphate receptor 1 expressed in HEK293T cells was determined using [gamma-35S]-GTP as radioligand; assay type: cell-based, HEK-293T
[8] = target: T2, Sphingosine 1-phosphate receptor 3; test: In vitro binding affinity towards human Sphingosine 1-phosphate receptor 3 expressed in HEK293T cells was determined using [gamma-35S]-GTP as radioligand; assay type: cell-based, HEK-293T

Row | SMILES | EC50 [1] [nM] | EC50 [2] | EC50 [3] | EC50 [4] [nM] | EC50 [5] [nM] | EC50 [6] | EC50 [7] [nM] | EC50 [8] [nM]
1 | CCCCCCCCc1ccc2[nH]c([C@@H](N)[C@@H](C)OP(=O)(O)O)nc2c1.O=C(O)C(F)(F)F | 94 | Not Active | Not Active | 240 | 77 |  |  | 
2 | CCCCCCCCc1ccc2[nH]c([C@@H](N)COP(=O)(O)O)nc2c1.COC(=O)C(F)(F)F | 48 | Not Active | Not Active | 37 | 6.6 |  |  | 
3 | CCCCCCCCc1ccc2[nH]c([C@H](N)CO)nc2c1.O=C(O)C(F)(F)F | 1600 | Not Active | Not Active | 330 | 390 |  |  | 
4 | CCCCCCCCc1ccc2[nH]c([C@@H](N)[C@@H](C)O)nc2c1.O=C(O)C(F)(F)F | 33000 | Not Active | Not Active | 2900 |  | Not Active |  | 
5 | CCCCCCCCc1ccc2[nH]c([C@H](N)COP(=O)(O)O)nc2c1.COC(=O)C(F)(F)F | 36 | Not Active | Not Active | 21 | 8.2 |  |  | 
6 | CCCCCCCCc1ccc2[nH]c(C(C)(N)COP(=O)(O)O)nc2c1.O=C(O)C(F)(F)F (stereo not drawn) | 1200 | Not Active | Not Active | 1000 | 370 |  |  | 
7 | CCCCCCCCc1ccc2[nH]c([C@@H](N)CO)nc2c1.O=C(O)C(F)(F)F | 4200 | Not Active | Not Active | 2100 | 2400 |  |  | 
8 | CCCCCCCCCCCCC/C=C/[C@@H](O)[C@@H](N)COP(=O)(O)O | 37 |  |  |  |  |  | 20 | 1.2
